The source of these data is ChEMBL document CHEMBL1667740, “Phenolic glycosides with antimalarial activity from Grevillea "Poorinda Queen"” (J Nat Prod, 2011).

In general, IC50 refers to the point on the concentration scale where inhibition reaches its midpoint.

Molecules are shown by their SMILES.

The test system of series [1] is Plasmodium falciparum. As to the kind of experiment: Antimalarial activity against chloroquine-sensitive Plasmodium falciparum D6 infected in human O positive red blood cells assessed as inhibition of [3H]-hypoxanthine uptake after 48 hrs. It counts as functional, organism-based. In a few lines: (§1)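 Synchronised ring-stage parasites (sorbitol selection) kept in RPMI-1640 with HEPES, glucose, hypoxanthine, gentamycin, 10% human plasma and 4% O+ RBCs under 5% O2/5% CO2/90% N2 at 37 °C. Assay at 2% hematocrit and 1% parasitemia in hypoxanthine-free medium. DMSO stocks of 20-25 mg/mL, ten 2-fold dilutions in triplicate, 48 h. [3H]-hypoxanthine (0.2 µCi) added at 24 h. IC50 taken against compound-free controls.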

The subject of series [2] is HEK293. As to the kind of experiment: Cytotoxicity against human HEK293 cells after 72 hrs by alamar blue assay. The class given is cell-based. Conditions: HEK293, 72 h. The gist of the method:
(§2)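 HEK-293 and HepG2 cells grown in RPMI 1640 with 10% FBS and L-glutamine at 37 °C. Seeded at 5 × 10^3 cells/well and left 24 h before drug addition. Compounds tested from 312 to 0.6 µg/mL, artesunate and chloroquine from 120 µM to 60 nM, in triplicate for 72 h. DMSO vehicle and cell-free background wells as controls. 10% Alamar Blue added for 2 h, fluorescence read at ex 530/em 595 nm. IC50 from at least two independent experiments, mean ± SD.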
On the technique in general: The colour change of resazurin is a common sign of viable cells or microbes.

The test system of series [3] is HepG2. As to the kind of experiment: Cytotoxicity against human HepG2 cells after 72 hrs by alamar blue assay. It counts as cell-based. As to conditions: HepG2, 72 h. The gist of the method: as §2
Series [4] in a line: Selectivity index, ratio of IC50 for human HepG2 cells to IC50 for Plasmodium falciparum 3D7.
The nature of series [5]: Selectivity index, ratio of IC50 for human HEK293 cells to IC50 for Plasmodium falciparum 3D7.
Series [6] relates to Plasmodium berghei. The series can be described thus: Antimalarial activity against Plasmodium berghei infected in mouse assessed as reduction of parasite infection at 1 mg/kg, sc qd for 4 days relative to control. It counts as functional. Also noted: scale not given: the % may be the effect or the level left. As to conditions: route subcutaneous.
The test system of series [7] is Plasmodium berghei. As to the kind of experiment: Antimalarial activity against Plasmodium berghei infected in mouse assessed as reduction of parasite infection at 2 mg/kg, sc qd for 4 days relative to control. The class given is functional. The arrangement: scale not given: the % may be the effect or the level left. As to conditions: route subcutaneous.
In series [8] the test system is Plasmodium falciparum. The series can be described thus: Antimalarial activity against chloroquine-sensitive Plasmodium falciparum 3D7 infected in human O positive red blood cells assessed as inhibition of [3H]-hypoxanthine uptake after 48 hrs. The class given is functional, organism-based. In a few lines:
as §1

In series [9] the test system is Plasmodium falciparum. The series can be described thus: Antimalarial activity against chloroquine, pyrimethamine, and mefloquine-resistant Plasmodium falciparum Dd2 infected in human O positive red blood cells assessed as inhibition of [3H]-hypoxanthine uptake after 48 hrs. It counts as functional, organism-based. In a few lines: as §1
Series [10] deals with Plasmodium falciparum. The series can be described thus: Antimalarial activity against chloroquine and pyrimethamine-resistant Plasmodium falciparum K1 infected in human O positive red blood cells assessed as inhibition of [3H]-hypoxanthine uptake after 48 hrs. It counts as functional, organism-based. The gist of the method: as §1
Series [11] deals with Plasmodium falciparum. As to the kind of experiment: Antimalarial activity against multidrug-resistant Plasmodium falciparum TM90-C2B infected in human O positive red blood cells assessed as inhibition of [3H]-hypoxanthine uptake after 48 hrs. The class given is functional, organism-based. The gist of the method: as §1
In series [12] the test system is Plasmodium falciparum. As to the kind of experiment: Antimalarial activity against multidrug-resistant Plasmodium falciparum TM93-C1088 infected in human O positive red blood cells assessed as inhibition of [3H]-hypoxanthine uptake after 48 hrs. It counts as functional, organism-based. In a few lines:
as §1

For series [13], the system named is Mus musculus. The series can be described thus: Toxicity in mouse assessed as physical stress at 32 mg/kg, sc qd for 4 days. Also noted: dose 32 mg/kg, route subcutaneous. It counts as organism-based. As to conditions: in vivo, 96 h. In a few lines:
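Tolerability in healthy mice: subcutaneous dosing for 4 days. Mice watched for physical stress, namely ruffled coat, extreme pallor, weight loss, shaking and reduced mobility.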

Series [14] relates to Plasmodium berghei. The series can be described thus: Antimalarial activity against Plasmodium berghei infected in mouse assessed as reduction of parasite infection at 32 mg/kg, sc qd for 4 days relative to control. The class given is functional. Also noted: scale not given: the % may be the effect or the level left. As to conditions: route subcutaneous.
Series [15] has as its system Plasmodium berghei. The series can be described thus: Antimalarial activity against Plasmodium berghei infected in mouse assessed as reduction of parasite infection at 32 mg/kg, sc bid for 4 days relative to control. It counts as functional. The arrangement: scale not given: the % may be the effect or the level left. Conditions: route subcutaneous. The gist of the method: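 Peters 4-day suppressive test in female mice (n = 6) inoculated intraperitoneally with 20 × 10^6 P. berghei ANKA-infected erythrocytes. Test articles dissolved in Tween 80/ethanol (7:3, v/v), diluted 10-fold in distilled water, and given subcutaneously from D0 (about 2 and 6 h post-inoculation) over 4 days. Chloroquine prepared in water. Giemsa-stained thin smears on D+1 to D+4. Microscopic % infected erythrocytes, suppression at D+4 versus vehicle control.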

On to `C[C@H]1O[C@H](OC[C@H]2O[C@@H](Oc3cc(O)c4c(=O)c(O)c(-c5ccc(O)c(O)c5)oc4c3)[C@H](O)[C@@H](O)[C@H]2O)[C@@H](O)[C@@H](O)[C@@H]1O` (stereo in doubt), for which the IC50 in series [1] is above 500 µM.

As to `C[C@H]1[C@H](OC(=O)CCC(=O)O)O[C@@H]2O[C@@]3(C)CC[C@H]4[C@H](C)CC[C@@H]1[C@@]24OO3` [ARTESUNATE], the values for the IC50 in series [2] and in [3] were 2.9 µM and 12.7 µM, respectively. The SI in series [4] is 374; in series [5] it was 150.

For the compound `CCN(CC)CCCC(C)Nc1ccnc2cc(Cl)ccc12` (stereo not given) [CHLOROQUINE], the IC50 is 12 µM in series [2] and 8.3 µM in [3]. Besides, the Activity in [6] was determined as 58%; in series [7], 97%. Moreover, the SI came to 415 in series [4] and 600 in series [5].

For `O=C1C=CC(O)(/C=C/C(=O)OC[C@H]2O[C@@H](Oc3ccc(O)cc3)[C@H](O)[C@@H](O)[C@@H]2O)C=C1` [ROBUSTASIDE D], the IC50 in series [1] was determined as 5.1 µM; in series [8], 5.5 µM; in series [9], 3 µM; in series [10], 3 µM; in series [11] it was 5.3 µM; in series [12], 4.1 µM. For the same compound, the IC50 in series [2] worked out at 195 µM; in series [3] it was 221 µM. Also, the Activity entry in series [13] is reported as “Non-toxic”; in series [14], 21%; in series [15] it was 95%. In addition, the results for the SI in [4] and in series [5] were 37 and 33, respectively.

In the case of `O=C(/C=C/C1(O)C=CC(O)CC1=O)OC[C@H]1O[C@@H](Oc2ccc(O)cc2)[C@H](O)[C@@H](O)[C@@H]1O` (stereo not given in full) [ROBUSTASIDE E], the IC50 in series [1] came out at 55.5 µM; in series [8], 77.4 µM; in [9], 55.5 µM; in series [10], 29.4 µM; in [11], 36.2 µM; in series [12], 25.3 µM. Besides, the half-inhibitory concentration (IC50) in series [2] and in [3] was above 690 µM throughout. The SI in series [4] and in [5] was above 10 throughout.

Regarding `COc1ccc(O)c(/C=C\C(=O)OC[C@H]2O[C@@H](Oc3ccc(O)cc3)[C@H](OC(=O)/C=C\c3cc(OC)ccc3O)[C@@H](O)[C@@H]2O)c1` [ROBUSTASIDE F], in series [1], the IC50 came to 14.7 µM.
